Source: ChEMBL document CHEMBL1140812, “Synthesis of genistein derivatives and determination of their protective effects against vascular endothelial cell damages caused by hydrogen peroxide” (Bioorg Med Chem Lett, 2008)
Activity calls are given as the source filed them. No cut-off for these calls is given here.

Test system: HUVE12
Assay: Protection against hydrogen peroxide-induced apoptosis in human HUVE12 cells
Format: functional, cell-based
Method in brief: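 HUVE-12 cells in DMEM with 10% newborn calf serum at 37 °C, 5% CO2. Pretreated 30 min with compound (0.1, 1.0, 10.0 µM; also 0.1–10.0 µM series) or 0.02% DMSO vehicle, then 1 mM H2O2 for 24 h. Trypsinized, fixed in 70% ice-cold ethanol, stained with PI/RNase A 15 min at 37 °C; apoptosis by flow cytometry. Three independent experiments.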

Row | SMILES | Activity
1 | COc1ccc(-c2coc3cc(OC(F)F)cc(OC)c3c2=O)cc1 | Active

Test system: HUVE12
Assay: Reversal of hydrogen peroxide-induced LDH activity in human HUVE12 cells
Format: functional, cell-based
Method in brief: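 HUVE-12 cells pretreated 30 min with compound (0.1–10.0 µM) or 0.02% DMSO vehicle, then 1 mM H2O2 for 24 h at 37 °C. Medium sampled before harvest; LDH activity measured by colorimetric kit as a marker of cell injury. Average of three experiments.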

Row | SMILES | Activity
2 | CC(C)C/C=C/Oc1ccc(-c2coc3cc(OC(F)F)cc(O/C=C/CC(C)C)c3c2=O)cc1 | Active
3 | O=c1c(-c2ccc(OCc3ccccc3)cc2)coc2cc(OC(F)F)cc(OCc3ccccc3)c12 | Active
4 | O=c1c(-c2ccc(O)cc2)coc2cc(OC(F)F)cc(O)c12 | Active
5 | COc1ccc(-c2coc3cc(OC(F)F)cc(OC)c3c2=O)cc1 | Active
6 | CCOc1ccc(-c2coc3cc(OC(F)F)cc(OCC)c3c2=O)cc1 | Active
7 | O=c1c(-c2ccc(O)cc2)coc2cc(O)cc(O)c12 | Active
8 | O=c1c(-c2ccc(OC(F)F)cc2)coc2cc(OC(F)F)cc(O)c12 | Active
9 | CCCCCCCCCOc1ccc(-c2coc3cc(OC(F)F)cc(OCCCCCCCCC)c3c2=O)cc1 | Active
10 | CCCCCCCOc1ccc(-c2coc3cc(OC(F)F)cc(OCCCCCCC)c3c2=O)cc1 | Active
11 | CCCOc1ccc(-c2coc3cc(OC(F)F)cc(OCCC)c3c2=O)cc1 | Active
12 | CCCCCCCCOc1ccc(-c2coc3cc(OC(F)F)cc(OCCCCCCCC)c3c2=O)cc1 | Active
